In the library only some 2.6% were active in any assay of this set; here they are far more common.
SR-BI DiI inh = blocks mouse SR-BI lipid uptake from DiI-HDL. Q61009. ldlA[mSR-BI] CHO cells, DiI-HDL uptake fluorescence, 3 h. inhibition, % at 12.5 µM. 320,000 tested, 0.96% active;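 active = mean replicate inhibition of at least 70% and a set share of replicates each scoring 70 or more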;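 note: 0% = median of neutral control wells and 100% = median of positive control wells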
SR-BI DiI-HDL act = SR-BI HDL lipid transfer activation. CHO ldlA[mSR-BI] cells, DiI-HDL uptake fluorescence, 3 h; 100 = double the neutral-control signal. activation, % at 12.5 µM. 320,000 tested, 0.096% active. AID 504775;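 active = mean replicate activation of at least 60% and every replicate at or above 60%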;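 note: 0% = median plate neutral-control signal and 100% = twice that signal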
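Test system: SR-BI-overexpressing, LDLR-lacking CHO cells. Measured by: DiI fluorescence, bottom read. Medium: Ham's F12 with 0.5% BSA, HEPES 25 mM, pH 7.4. Timing: 3 h uptake period with compound, 37 °C.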
XiGFP reactiv = X-chromosome reactivation activator | XiGFP mouse fibroblasts, % GFP-positive cells imaging, 3 d; cells co-treated with 5-aza-dC sensitizer; scaled so ellipticine positive control = 100% | activation, % at 7.58 µM | 360,000 tested, 0.055% active | AID 743238;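 active = mean normalized replicate activation at least 10% and every replicate at or above 10%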;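 note: 0% = median of on-plate neutral control wells and 100% = ellipticine 6 µM median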
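Material: SV40-immortalized XiGFP fibroblast cells, line 68-5-11 | Buffer or medium: DMEM containing 5-aza-dC | Dosing: One concentration, pinned | Times: 3 d treatment, 15 min room-temperature fixation | Controls: Ellipticine 6 µM positive control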
rRNA inh HTS = inhibits bacterial ribosomal RNA function over humanized ribosomes | AID 720706 | 350,000 tested, 1.6% active | GFP signal change (wild-type ribosome), % (no concentration beside the values) | E. coli WT GFP vs humanized-ribosome RFP mutants, fluorescence, 24 h; hits give low values; DMSO median 0, no signal -100;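 active = significant combined selectivity score with lowered wild-type GFP, culture density cut under 30%, mutant RFP and density less affected; inactive = any of these conditions unmet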
PvdQ inh = P. aeruginosa PvdQ acylase inhibition | inhibition, % at 10 µM | 340,000 tested, 0.063% active | purified PvdQ acylase, fluorescence plate reader; in the data active = inhibition above about 30%, passing the limit was not always enough;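 note: 0% = vehicle neutral wells and 100% = reference inhibitor wells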
dFosB activator = mouse delta FosB homodimer activation; P13346; purified delta FosB, TAMRA-CDK5 oligo fluorescence polarization; percent of positive-control signal above neutral wells; activation, % at 25 µM; 340,000 tested, 0.99% active;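 active = mean activation above about 17%, with every replicate also reaching it, limit read from the data, passing the limit was not always enough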
Target sequence (P13346 whole entry, looked up): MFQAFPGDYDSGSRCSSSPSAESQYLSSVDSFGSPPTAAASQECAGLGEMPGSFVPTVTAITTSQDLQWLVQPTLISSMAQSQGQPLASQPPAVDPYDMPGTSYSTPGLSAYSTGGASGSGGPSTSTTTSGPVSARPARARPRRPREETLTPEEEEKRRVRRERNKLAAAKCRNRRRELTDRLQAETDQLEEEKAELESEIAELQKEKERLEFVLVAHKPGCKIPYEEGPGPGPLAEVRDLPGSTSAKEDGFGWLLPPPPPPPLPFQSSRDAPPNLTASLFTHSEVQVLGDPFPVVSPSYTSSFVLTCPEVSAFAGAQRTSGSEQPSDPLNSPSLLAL
Active calls of the source: *; · = no result shown; ! = not active in a repeat.

SMILES	SR-BI DiI inh	SR-BI DiI-HDL act	XiGFP reactiv	rRNA inh HTS	PvdQ inh	dFosB activator
O=C(Nc1cccnc1)c1cc(-c2ccc(Br)cc2)nc2ccccc12	86.8*	-86.8	·	2.9	-5.7	-11.1
CN(Cc1nc(CCc2ccccc2)no1)Cc1cccs1	-4.1	4.1	40.4*	-2.7	-5.7	2.2
Cc1onc(-c2ccccc2)c1NC(=O)Nc1ccc(OC(F)F)cc1	·	·	-0.1	-22.2*	·	·
CCOc1[nH]n(-c2ccccc2)c(=O)c1C=Nc1ccc(OC)cc1	45.5	-45.5	0.1	4.3	-1.1	-9.7
Cc1cc(-c2cc(-c3ccc(Cl)cc3)on2)nc(NC2CCCC2)n1	10.1	-9.9	0.0	11.8	-1.7	0.8
COC(=O)c1c(C)nc(C)c(C(=O)OC)c1-c1ccsc1	·	·	-0.1	-40.0*	·	·
Cn1nc(C(F)(F)F)c(-c2ccc(Br)cc2)c1NC(=O)c1ccco1	-30.7	30.7	0.0	-32.3*	-8.2	-12.5
CCOC(=O)C1CCCN(S(=O)(=O)c2ccc(S(=O)(=O)N(CC)CC)cc2)C1 (configuration not stated)	-4.4	4.4	0.4	9.0	-1.3	2.2
O=C(Nc1cccc2ccccc12)c1ccccc1	-17.1	17.1	0.0	5.6	-1.1	2.8
O=C(COC(=O)c1ccc(O)cc1O)N=c1sccn1Cc1ccccc1Cl	6.0	-6.0	0.0	-50.8	-8.9	-9.0
CC(C)NC(=O)N1Cc2cc(C(=O)NC3CCC3)nc(-c3cccc(-c4cccnc4)c3)c2[C@H]1CCO	·	·	0.1	-5.4	·	·
CCOC(=O)c1c(NC(=S)NCCc2ccccc2)sc2c1CC(C(C)C)OC2 (configuration not stated)	-4.9	4.9	0.0	·	-10.1	1.2
CC(=O)c1ccc(NC(=O)c2ccc(C)c(S(=O)(=O)N3CCOCC3)c2)cc1	85.3*	-85.3	0.3	11.9	0.2	-10.7
O=C(O)c1ccc(CNCc2cccc(Cl)c2)cc1	-7.8	7.8	0.1	12.1	-4.4	-0.2
CCc1ccc(-n2c(SCC(=O)c3ccc4c(c3)NC(=O)CO4)nc3ccccc3c2=O)cc1	-11.8	11.8	-0.1	8.7	-16.9	-8.3
c1ccc(CNc2nc(-c3cccnc3)nc3ccccc23)cc1	1.6	-1.6	0.1	-63.7	26.2	-25.6
CC(=O)c1c(C)[nH]c(C(=O)OCC(=O)Nc2cc(C(F)(F)F)ccc2N2CCOCC2)c1C	72.2*	-72.2	·	·	-9.5	4.6
CN(Cc1ccc(F)cc1)C(=O)c1ccc(NS(=O)(=O)c2ccc3[nH]c(=O)[nH]c3c2)cc1	-6.3	6.3	0.0	11.7	-2.5	-17.0
CN1C(C(=O)c2ccccc2)=C(N)c2ccccc2S1(=O)=O	-6.2	6.2	0.4	-22.6*	-1.1	2.7
Cc1ccccc1S(=O)(=O)Cc1ccc(C(=O)NC(C)c2ccc3c(c2)OCCO3)o1 (configuration not stated)	0.2	-0.2	0.0	2.3	-1.9	0.8
C/C(=N/NC(=O)CNC(=O)c1ccccn1)c1ccc([N+](=O)[O-])cc1	80.2*	-80.2	0.0	15.6	-10.8	-1.1
COc1ccc(NC(=O)CCN2CCN(S(=O)(=O)c3ccc(Cl)cc3)CC2)cc1	-1.1	1.1	·	-9.0	-5.7	-10.7
Cc1ccc(CN=c2c([N+](=O)[O-])nn(-c3cccc(Cl)c3)n2O)cc1	-14.7	14.7	0.0	-24.0*	2.6	-3.9
COc1cc(N)c(Cl)cc1NC(=O)c1ccccc1	4.4	-4.4	·	·	-10.4	-0.7
O=C(c1ccco1)n1nc(NCc2ccccc2)nc1NCc1ccccc1	36.6	-36.6	·	·	12.1	5.4
SMILES	SR-BI DiI inh	SR-BI DiI-HDL act	XiGFP reactiv	rRNA inh HTS	PvdQ inh	dFosB activator
Cc1onc(-c2c(F)cccc2Cl)c1C(=O)NNC(=O)C1CCN(Cc2ccccc2)CC1	-16.3	16.3	0.1	11.3	-11.6	-8.7
Cc1oc(-c2cccc(Cl)c2)nc1CS(=O)(=O)CC(=O)NCCN1CCOCC1	-8.5	8.5	0.1	1.3	0.5	-2.3
C=CCNC(=S)N/N=C/c1ccc(C)cc1C	-8.2	8.2	-0.1	-16.9*	11.0	-11.2
CCOC(=O)C1=C(C)N=C2SCCC(=O)N2C1c1cccs1 (configuration not stated)	-8.6	8.6	·	·	-9.5	0.5
O=C1c2ccccc2CCc2ccccc21	-4.0	4.0	0.0	-5.5	-14.6	-0.8
CCCC(C)C(=O)Nc1nc(C)c(-c2csc(Nc3ccccc3OC)n2)s1 (configuration not stated)	84.4*	-84.4	0.0	1.8	-11.5	-16.1
CCOc1ccc(CCNC(=O)c2c(C)nn(-c3ccccc3)c2Cl)cc1OCC	37.3	-37.3	0.0	7.2	-14.1	-11.3
Cc1cc(C)c2nc(N3CCC(C(=O)N4CCCC4)CC3)sc2c1	16.3	-16.3	·	-25.4*	-4.5	0.6
Cc1c(C)n(C)c2ccc(C(=O)Nc3cccc4ccccc34)cc12	81.4*	-81.4	·	·	-4.7	-4.4
C=CCNC(=S)Nc1sc2c(c1C(=O)OCC)CC(C(C)C)OC2 (configuration not stated)	73.6*	-73.6	·	·	-8.2	-11.0
COc1cccc(-c2cc3nc(-c4ccccc4)cc(N4CCN(C(=O)c5ccoc5)CC4)n3n2)c1	·	·	-0.2	7.6	·	·
COc1cccc(N2CCN(c3ccc(S(=O)(=O)N4CCN(C)CC4)cc3[N+](=O)[O-])CC2)c1	33.2	-33.2	0.1	-23.0*	-7.0	-6.2
Cc1cc(NC(=O)CCC(=O)N(Cc2ccco2)C(C(=O)NC2CCCC2)c2ccccc2C)no1 (configuration not stated)	-4.7	4.7	·	·	-11.1	-13.3
CC(=O)c1c(C)nc(-c2ccc(Cl)cc2)nc1N	9.4	-9.4	0.0	20.5	-14.0	-5.3
COc1cc(/C=C2/C(=N)N3C=CSC3=NC2=O)ccc1OCCCOc1c(C)cccc1C	80.9*	-80.9	·	3.3	2.4	-8.2
O=[N+]([O-])c1cccnc1N1CCOCC1	-34.3	34.3	·	·	-7.8	-6.2
CC[N+]1=C(C)C(C)(C)c2cc(C)ccc21	·	·	73.3*	-39.1	-5.2	-7.3
O=C(CS(=O)(=O)Cc1ccccc1)Nc1nc2ccccc2s1	-13.1	13.1	·	·	9.0	-1.4
CC(NS(=O)(=O)c1ccc(F)cc1)C(c1cccs1)N1CCOCC1 (configuration not stated)	-31.1	31.1	-0.1	-0.3	7.9	-4.4

Compound activity as filed in PubChem BioAssay.
